Converted amounts (≈) assume the structure as drawn. A value given as a limit tells only on which side of the number the result lay.

Holding throughout (assay type): functional
The subject of experiment [1] is Staphylococcus aureus. As to the kind of experiment: Antimicrobial activity against Staphylococcus aureus 15187 by agar dilution method. The method in brief:
(§1)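 NCCLS agar dilution MIC in Mueller Hinton agar. Compounds were made up as 1 mg/mL DMSO stocks and serially diluted 2-fold into molten agar, final range 16 to 0.015. Direct colony suspensions in saline were set to 0.5 McFarland, diluted 10-fold, and spotted with a replicator. Plates were incubated in ambient air at 35 °C for 18–24 h.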
On the technique in general: Agar dilution tests growth on a series of plates holding different concentrations.

Experiment [2] has as its system Staphylococcus aureus. Briefly: Antimicrobial activity against methicillin-resistant Staphylococcus aureus 562 by agar dilution method. The procedure, abridged: as §1
In experiment [3] the test system is Staphylococcus aureus. Briefly: Antimicrobial activity against methicillin-resistant Staphylococcus aureus 33 by agar dilution method. The method in brief:
as §1

In a further experiment the test system is Enterococcus faecalis. Briefly: Antimicrobial activity against Enterococcus faecalis ATCC 29212 by agar dilution method. The method in brief:
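Compounds were stocked at 1 mg/mL in DMSO. Direct colony suspensions in saline were set to 0.5 McFarland, diluted 10-fold and applied with a replicator. Plates were incubated in ambient air at 35 °C for 18–24 h.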

The next experiment deals with Enterococcus faecium. As to the kind of experiment: Antimicrobial activity against vancomycin-resistant Enterococcus faecium 6A by agar dilution method. The procedure, abridged:
as §1

Another experiment deals with Streptococcus pyogenes. As to the kind of experiment: Antimicrobial activity against Streptococcus pyogenes ATCC 19615 by agar dilution method.
The test system of a further experiment is Streptococcus pneumoniae. As to the kind of experiment: Antimicrobial activity against Streptococcus pneumoniae ATCC 6303 by agar dilution method. The procedure, abridged: (§2)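 NCCLS agar dilution with serial 2-fold drug dilutions in Mueller Hinton agar, 16–0.015 µg/mL final. Drug stocks were 1 mg/mL in DMSO. The inoculum was a 0.5 McFarland saline colony suspension diluted 10-fold and replicator-spotted. As fastidious organisms, plates were incubated in 5% CO₂ at 35 °C for 18–24 h.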

Another experiment has as its system Moraxella catarrhalis. As to the kind of experiment: Antimicrobial activity against Moraxella catarrhalis M2 by agar dilution method. The method in brief: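 MIC was read by NCCLS agar dilution using doubling dilutions in Mueller Hinton agar, 16–0.015 µg/mL final, from 1 mg/mL DMSO stocks. Colonies were suspended in saline to 0.5 McFarland, diluted 10-fold and transferred with a replicator. Plates were incubated at 35 °C for 18–24 h.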

The next experiment concerns Haemophilus influenzae. As to the kind of experiment: Antimicrobial activity against Haemophilus influenzae ATCC 49247 by agar dilution method. The method in brief: as §2
Experiment [4] deals with Staphylococcus aureus. Briefly: Antimicrobial activity against Staphylococcus aureus ATCC 25923 by agar dilution method. The method in brief: as §1

For the compound `O=C1O[C@@H](CO)CN1c1ccc(N2CCN(c3ccc([N+](=O)[O-])s3)CC2)c(F)c1`, the MIC against Staphylococcus aureus [1], in the experiment with Staphylococcus aureus [2], against Staphylococcus aureus [3], with Enterococcus faecalis, with Enterococcus faecium and against Streptococcus pyogenes was 0.5 mg/L (≈ 1.18 µM) in each case. The MIC was 1 mg/L (≈ 2.37 µM) against Streptococcus pneumoniae, 2 mg/L (≈ 4.73 µM) against Moraxella catarrhalis, 8 mg/L (≈ 18.9 µM) against Haemophilus influenzae and 0.5 mg/L (≈ 1.18 µM) in the experiment with Staphylococcus aureus [4].

Regarding `CN[C@H](CC(C)C)C(=O)N[C@H]1C(=O)N[C@@H](CC(N)=O)C(=O)N[C@H]2C(=O)N[C@H]3C(=O)N[C@H](C(=O)N[C@H](C(=O)O)c4cc(O)cc(O)c4-c4cc3ccc4O)[C@H](O)c3ccc(c(Cl)c3)Oc3cc2cc(c3O[C@@H]2O[C@H](CO)[C@@H](O)[C@H](O)[C@H]2O[C@H]2C[C@](C)(N)[C@H](O)[C@H](C)O2)Oc2ccc(cc2Cl)[C@H]1O` [VANCOMYCIN], the MIC is greater than 16 mg/L against Enterococcus faecium, 0.5 mg/L (≈ 0.345 µM) against Streptococcus pneumoniae, greater than 16 mg/L in the experiment on Moraxella catarrhalis and greater than 64 mg/L against Haemophilus influenzae.

In the case of `CC(=O)OC[C@H]1CN(c2ccc(N3CCN(c4ccc([N+](=O)[O-])s4)CC3)c(F)c2)C(=O)O1`, the MIC stood at 0.5 mg/L (≈ 1.08 µM) with Staphylococcus aureus [1]; 0.5 mg/L (≈ 1.08 µM) against Staphylococcus aureus [2]; 0.5 mg/L (≈ 1.08 µM) against Staphylococcus aureus [3]; 0.5 mg/L (≈ 1.08 µM) in the experiment with Enterococcus faecalis; 1 mg/L (≈ 2.15 µM) in the experiment with Enterococcus faecium; 0.25 mg/L (≈ 0.538 µM) against Streptococcus pyogenes. In addition, the MIC against Streptococcus pneumoniae is 1 mg/L (≈ 2.15 µM); against Moraxella catarrhalis, greater than 16 mg/L; in the experiment with Haemophilus influenzae, greater than 16 mg/L; against Staphylococcus aureus [4], 0.5 mg/L (≈ 1.08 µM).

On to `Cc1ccccc1S(=O)(=O)NC(=O)OC[C@H]1CN(c2ccc(N3CCN(c4ccc([N+](=O)[O-])s4)CC3)c(F)c2)C(=O)O1`, for which the MIC with Staphylococcus aureus [1] came to 16 mg/L (≈ 25.8 µM); against Staphylococcus aureus [2] it was 16 mg/L (≈ 25.8 µM); against Staphylococcus aureus [3], 16 mg/L (≈ 25.8 µM); in the experiment with Enterococcus faecalis, 8 mg/L (≈ 12.9 µM); in the experiment with Enterococcus faecium it was 1 mg/L (≈ 1.61 µM); against Streptococcus pyogenes, 0.5 mg/L (≈ 0.807 µM). For the same compound, the MIC against Streptococcus pneumoniae is 1 mg/L (≈ 1.61 µM); against Moraxella catarrhalis, greater than 8 mg/L; in the experiment on Haemophilus influenzae it was greater than 16 mg/L; in the experiment on Staphylococcus aureus [4] it was 16 mg/L (≈ 25.8 µM).

Consider `CC(=O)NC[C@H]1CN(c2ccc(N3CCOCC3)c(F)c2)C(=O)O1` [LINEZOLID], for which the MIC was 2 mg/L (≈ 5.93 µM) against Enterococcus faecium, 2 mg/L (≈ 5.93 µM) against Streptococcus pyogenes, greater than 4 mg/L against Moraxella catarrhalis and 4 mg/L (≈ 11.9 µM) in the experiment with Haemophilus influenzae.

`CC(=O)NC[C@H]1CN(c2ccc(N3CCN(c4ccc([N+](=O)[O-])s4)CC3)c(F)c2)C(=O)O1`: the MIC against Staphylococcus aureus [1] is 0.25 mg/L (≈ 0.539 µM); with Staphylococcus aureus [2], 0.25 mg/L (≈ 0.539 µM); with Staphylococcus aureus [3], 0.25 mg/L (≈ 0.539 µM); with Enterococcus faecalis, 0.25 mg/L (≈ 0.539 µM); in the experiment on Enterococcus faecium it was 0.25 mg/L (≈ 0.539 µM); against Streptococcus pyogenes, 0.125 mg/L (≈ 0.27 µM). In addition, the MIC in the experiment on Streptococcus pneumoniae turned out to be 0.125 mg/L (≈ 0.27 µM); against Moraxella catarrhalis, 0.25 mg/L (≈ 0.539 µM); in the experiment with Haemophilus influenzae, 8 mg/L (≈ 17.3 µM); against Staphylococcus aureus [4], 0.25 mg/L (≈ 0.539 µM).
